{
  "source": "ChEMBL document CHEMBL4196069",
  "about": "(Eur J Med Chem, 2018)",
  "key": {"L02": {"tested_on": "L02", "test": "Antiproliferative activity against human LO2 cells after 72 hrs by MTT assay", "type": "cell-based", "conditions": "L02, 72 h", "procedure,_shortened": "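Cells pre-incubated 24 h at 37 °C in humidified 5% CO2, then exposed to compounds for 72 h. MTT (5 mg/mL) was added for 4 h, formazan was dissolved in DMSO, and OD was read at 570 nm. Vehicle control was 0.1% DMSO. IC50 was calculated from inhibition ratios as the mean ± SD of three independent experiments.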"}, "[1]": {"test": "Selectivity index, ratio of IC50 for human LO2 cells to IC50 for human Bel7402 cells", "type": "toxicity", "conditions": "LO2 cells versus Bel7402 cells, read-out: Ratio IC50", "procedure,_shortened": "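Selectivity index = IC50(L-O2)/IC50(Bel-7402), both IC50s from the 72 h MTT assay (mean of three independent experiments).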"}, "Bel-7402 [2]": {"tested_on": "Bel-7402", "test": "Cell cycle arrest in human Bel7402 cells assessed as accumulation at G2/M phase at 0.25 uM after 72 hrs by propidium iodide staining-based flow cytometric method (reference value: 23.71%)", "type": "functional"}, "Bel-7402 [3]": {"tested_on": "Bel-7402", "test": "Cell cycle arrest in human Bel7402 cells assessed as accumulation at G1 phase after 72 hrs by propidium iodide staining-based flow cytometric method", "type": "functional"}, "Bel-7402 [4]": {"tested_on": "Bel-7402", "test": "Induction of apoptosis in human Bel7402 cells assessed as cell shrinkage at 0.125 to 0.25 uM after 48 hrs by Hoechst 33258 staining based fluorescent microscopic method", "type": "functional", "procedure,_shortened": "(§1)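 Bel-7402 cells were seeded and grown 24 h, treated at 0.125, 0.25 and 0.5 µM for 48 h, then harvested by mild trypsinization and washed in PBS. They were stained with Hoechst 33258 for 15 min at room temperature in the dark and examined by fluorescence microscopy with a DAPI filter. Untreated cells served as control.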"}, "Bel-7402 [5]": {"tested_on": "Bel-7402", "test": "Induction of apoptosis in human Bel7402 cells assessed as reduction in number of adherent cells at 0.125 to 0.25 uM after 48 hrs by Hoechst 33258 staining based fluorescent microscopic method", "type": "functional, cell-based", "procedure,_shortened": "as §1"}, "Bel-7402 [6]": {"tested_on": "Bel-7402", "test": "Induction of apoptosis in human Bel7402 cells assessed as nuclear fragmentation at 0.5 uM after 48 hrs by Hoechst 33258 staining based fluorescent microscopic method", "type": "functional, cell-based", "procedure,_shortened": "as §1"}, "Bel-7402 [7]": {"tested_on": "Bel-7402", "test": "Induction of apoptosis in human Bel7402 cells assessed as late apoptotic cells at 0.125 uM after 72 hrs by Annexin V-FITC/propidium iodide staining based flow cytometry (reference value: 2.82%)", "type": "functional"}, "Bel-7402 [8]": {"tested_on": "Bel-7402", "test": "Induction of apoptosis in human Bel7402 cells assessed as early apoptotic cells at 0.25 uM after 72 hrs by Annexin V-FITC/propidium iodide staining based flow cytometry (reference value: 1.65%)", "type": "functional"}, "Bel-7402 [9]": {"tested_on": "Bel-7402", "test": "Induction of apoptosis in human Bel7402 cells assessed as late apoptotic cells at 0.25 uM after 72 hrs by Annexin V-FITC/propidium iodide staining based flow cytometry (reference value: 2.82%)", "type": "functional"}, "Bel-7402 [10]": {"tested_on": "Bel-7402", "test": "Induction of apoptosis in human Bel7402 cells assessed as late apoptotic cells at 0.5 uM after 72 hrs by Annexin V-FITC/propidium iodide staining based flow cytometry (reference value: 2.82%)", "type": "functional"}, "Bel-7402 [11]": {"tested_on": "Bel-7402", "test": "Induction of mitochondrial membrane depolarization in human Bel7402 cells after 24 to 48 hrs by JC1 staining based flow cytometric analysis", "type": "functional, cell-based"}, "Bel-7402 [12]": {"tested_on": "Bel-7402", "test": "Upregulation of caspase-9 level in human Bel7402 cells at 0.125 to 0.5 uM after 72 hrs by Western blot analysis", "type": "functional, cell-based", "procedure,_shortened": "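Bel-7402 cells were treated for 72 h at the indicated concentrations (0.125–0.5 µM) and lysed. Lysates were cleared at 14,000 g for 10 min at 4 °C, and 25 µg protein per lane was run on 10% SDS-PAGE and transferred to nitrocellulose. Membranes were blocked in 5% milk, probed overnight at 4 °C with monoclonal antibodies, and detected by ECL. Densitometry was normalized to GAPDH.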"}, "Bel-7402 [13]": {"tested_on": "Bel-7402", "test": "Induction of mitochondrial membrane depolarization in human Bel7402 cells assessed as cell with intact mitochondrial membrane potential at 0.25 uM after 24 to 48 hrs by JC-1 staining based flow cytometric analysis (reference value: 98.83%)", "type": "functional"}, "Bel-7402 [14]": {"tested_on": "Bel-7402", "test": "Induction of mitochondrial membrane depolarization in human Bel7402 cells assessed as cell with intact mitochondrial membrane potential at 0.5 uM after 24 to 48 hrs by JC-1 staining based flow cytometric analysis (reference value: 98.83%)", "type": "functional"}, "Bel-7402 [15]": {"tested_on": "Bel-7402", "test": "Induction of mitochondrial membrane depolarization in human Bel7402 cells assessed as cells with mitochondrial membrane potential loss at 0.5 uM after 24 to 48 hrs by JC-1 staining based flow cytometric analysis (reference value: 6.17%)", "type": "functional"}},
  "note": "Active and inactive are the calls of the source. The calls are words filed in the database; no cut-off is given here.",
  "data": [
    {"smiles": "C[C@H]1CCC/C=C/[C@@H]2C[C@H](O)C[C@H]2[C@H](OC(=O)c2ccc(N(CCCl)CCCl)cc2)/C=C/C(=O)O1", "values": [
      {"measurement": "IC50", "setting": "L02", "value": 9.74, "unit": "µM"},
      {"measurement": "selectivity ratio", "setting": "[1]", "value": 38.9},
      {"measurement": "Activity", "setting": "Bel-7402 [2]", "value": 13.27, "unit": "%"},
      {"measurement": "Activity", "setting": "Bel-7402 [3]", "value": "Dose-dependent effect"},
      {"measurement": "Activity", "setting": "Bel-7402 [4]", "value": "Active"},
      {"measurement": "Activity", "setting": "Bel-7402 [5]", "value": "Active"},
      {"measurement": "Activity", "setting": "Bel-7402 [6]", "value": "Active"},
      {"measurement": "Activity", "setting": "Bel-7402 [7]", "value": 5.47, "unit": "%"},
      {"measurement": "Activity", "setting": "Bel-7402 [8]", "value": 22.69, "unit": "%"},
      {"measurement": "Activity", "setting": "Bel-7402 [9]", "value": 11.26, "unit": "%"},
      {"measurement": "Activity", "setting": "Bel-7402 [10]", "value": 18.48, "unit": "%"},
      {"measurement": "Activity", "setting": "Bel-7402 [11]", "value": "Dose-dependent effect"},
      {"measurement": "Activity", "setting": "Bel-7402 [12]", "value": "Active"},
      {"measurement": "Activity", "setting": "Bel-7402 [13]", "value": 70.4, "unit": "%"},
      {"measurement": "Activity", "setting": "Bel-7402 [14]", "value": 56.15, "unit": "%"},
      {"measurement": "Activity", "setting": "Bel-7402 [15]", "value": 43.85, "unit": "%"}
    ]}
  ]
}
